Experimental data taken from ChEMBL document CHEMBL1143468, “Novel 3,4-diarylpyrazolines as potent cannabinoid CB1 receptor antagonists with lower lipophilicity” (Bioorg Med Chem Lett, 2005).

Key:
[1] = Partition coefficient (logP) (HPLC); format: physicochemical; settings: octanol/water
Procedure, shortened: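 logP was measured with a validated reverse-phase HPLC method.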

Mus musculus = experiment: Antagonism of WIN-55212-2 induced hypothermia in mice expressed as least effective dose upon peroral administration; format: functional
P-glycoprotein (ABCB1) = P-glycoprotein (ABCB1) (Homo sapiens, UniProt P08183); experiment: P-glycoprotein-based membrane transport factor, expressed as the ratio of the bottom to top transport and top to bottom transport; settings: not told
Chain of P-glycoprotein (ABCB1) (P08183 whole entry): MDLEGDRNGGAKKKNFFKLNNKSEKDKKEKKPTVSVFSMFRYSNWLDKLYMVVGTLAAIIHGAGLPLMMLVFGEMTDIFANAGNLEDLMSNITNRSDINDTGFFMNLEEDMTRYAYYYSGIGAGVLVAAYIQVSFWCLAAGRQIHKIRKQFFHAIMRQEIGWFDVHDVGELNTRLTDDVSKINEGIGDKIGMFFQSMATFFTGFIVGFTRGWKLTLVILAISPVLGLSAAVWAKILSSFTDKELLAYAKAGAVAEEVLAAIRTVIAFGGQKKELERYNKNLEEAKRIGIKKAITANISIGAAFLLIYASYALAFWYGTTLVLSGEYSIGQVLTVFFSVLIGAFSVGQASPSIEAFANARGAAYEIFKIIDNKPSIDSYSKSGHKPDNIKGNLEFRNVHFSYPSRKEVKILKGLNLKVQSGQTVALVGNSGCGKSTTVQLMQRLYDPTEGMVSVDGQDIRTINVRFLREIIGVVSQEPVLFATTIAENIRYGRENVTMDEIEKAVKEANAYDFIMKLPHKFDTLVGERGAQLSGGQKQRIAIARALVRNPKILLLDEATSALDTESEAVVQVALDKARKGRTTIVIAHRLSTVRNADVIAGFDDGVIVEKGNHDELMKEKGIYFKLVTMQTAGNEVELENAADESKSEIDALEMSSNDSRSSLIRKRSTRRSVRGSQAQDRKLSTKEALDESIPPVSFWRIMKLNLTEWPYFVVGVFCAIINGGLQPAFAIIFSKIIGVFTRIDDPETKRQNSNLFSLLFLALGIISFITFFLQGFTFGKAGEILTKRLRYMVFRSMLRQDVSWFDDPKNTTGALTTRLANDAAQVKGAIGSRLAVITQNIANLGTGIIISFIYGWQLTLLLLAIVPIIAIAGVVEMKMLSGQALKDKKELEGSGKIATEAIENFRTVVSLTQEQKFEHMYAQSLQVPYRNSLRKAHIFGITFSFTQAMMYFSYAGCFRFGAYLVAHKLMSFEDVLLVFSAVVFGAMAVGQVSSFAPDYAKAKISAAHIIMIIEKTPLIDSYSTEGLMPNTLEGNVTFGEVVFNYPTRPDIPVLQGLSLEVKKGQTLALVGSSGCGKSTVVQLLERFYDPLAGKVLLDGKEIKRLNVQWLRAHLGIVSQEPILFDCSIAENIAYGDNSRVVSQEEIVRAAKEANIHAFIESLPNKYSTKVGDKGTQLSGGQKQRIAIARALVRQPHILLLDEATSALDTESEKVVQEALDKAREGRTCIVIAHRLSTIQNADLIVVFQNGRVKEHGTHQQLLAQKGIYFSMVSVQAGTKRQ

Rattus norvegicus = experiment: Antagonism of CP-55940 induced hypotension in rat expressed as effective dose upon peroral administration; settings: po
Cannabinoid receptor 2 = Cannabinoid receptor 2 (Homo sapiens, UniProt P34972); experiment: Displacement of specific CP-55940 binding in CHO cells stably transfected with human cannabinoid receptor 2; format: cell-based
Chain of Cannabinoid receptor 2 (P34972 whole entry): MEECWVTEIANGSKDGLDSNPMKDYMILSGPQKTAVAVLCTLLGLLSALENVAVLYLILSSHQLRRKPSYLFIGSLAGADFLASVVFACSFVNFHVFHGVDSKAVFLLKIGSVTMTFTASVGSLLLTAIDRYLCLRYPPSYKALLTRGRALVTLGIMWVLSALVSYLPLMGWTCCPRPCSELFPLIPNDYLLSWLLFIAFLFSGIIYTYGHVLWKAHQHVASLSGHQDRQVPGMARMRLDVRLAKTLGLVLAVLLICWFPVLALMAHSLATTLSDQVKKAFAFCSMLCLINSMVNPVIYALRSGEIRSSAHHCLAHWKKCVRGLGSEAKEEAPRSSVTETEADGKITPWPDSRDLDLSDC

Cannabinoid receptor 1 = Cannabinoid receptor 1 (Homo sapiens, UniProt P21554); experiment: biochemical; format: cell-based, CHO
Chain of Cannabinoid receptor 1 (P21554 whole entry): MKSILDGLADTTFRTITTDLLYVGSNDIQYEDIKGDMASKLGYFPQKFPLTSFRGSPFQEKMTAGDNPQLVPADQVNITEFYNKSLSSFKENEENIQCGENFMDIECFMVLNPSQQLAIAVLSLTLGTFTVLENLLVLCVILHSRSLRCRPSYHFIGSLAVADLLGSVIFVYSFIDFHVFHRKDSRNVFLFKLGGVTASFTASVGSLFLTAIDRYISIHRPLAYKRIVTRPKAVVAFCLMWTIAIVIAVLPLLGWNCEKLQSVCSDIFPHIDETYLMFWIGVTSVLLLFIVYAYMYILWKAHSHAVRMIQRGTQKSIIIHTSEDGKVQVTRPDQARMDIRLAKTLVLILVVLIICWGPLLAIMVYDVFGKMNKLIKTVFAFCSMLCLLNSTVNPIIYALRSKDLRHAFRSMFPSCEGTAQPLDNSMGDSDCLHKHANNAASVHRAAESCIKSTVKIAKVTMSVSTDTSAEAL

SMILES	logP [1]	LED (Mus musculus) [mg/kg]	efflux ratio (P-glycoprotein (ABCB1))	ED50 (Rattus norvegicus) [mg/kg]	Ki (Cannabinoid receptor 2) [nM]	Ki (Cannabinoid receptor 1) [nM]
CN/C(=N\S(=O)(=O)N1CCCCC1)N1C[C@H](c2ccccc2)C(c2ccc(Cl)cc2)=N1	4.8	10	1.4	8		
C/N=C(\NS(=O)(=O)N1CCOCC1)N1CC(c2ccccc2)C(c2ccc(Cl)cc2)=N1 (stereo not drawn)	3.8	3		27	5370	
CCN(CC)S(=O)(=O)N=C(NC(C)C)N1CC(c2ccccc2)C(c2ccc(Cl)cc2)=N1 (stereo not drawn)					2750	60
CCN(CC)S(=O)(=O)N/C(=N\C)N1CC(c2ccccc2)C(c2ccc(Cl)cc2)=N1 (stereo not drawn)	4.8	3	1.5	20	3270	30
CNC(=NS(=O)(=O)N1CCCCC1)N1CC(c2ccccc2)C(c2ccc(Cl)cc2)=N1 (stereo not drawn)					1320	
CCN(CC)S(=O)(=O)NC(=NC)N1CC(c2cccnc2)C(c2ccc(Cl)cc2)=N1 (stereo not drawn)	3.2		3.4	> 30	9080	141
CN=C(NS(=O)(=O)N1CCCC1)N1CC(c2ccccc2)C(c2ccc(Cl)cc2)=N1 (stereo not drawn)					1600	231
CN/C(=N\S(=O)(=O)N1CCCCCC1)N1CC(c2ccccc2)C(c2ccc(Cl)cc2)=N1 (stereo not drawn)					1030	155
CNC(=NS(=O)(=O)N1CCCCCCC1)N1CC(c2ccccc2)C(c2ccc(Cl)cc2)=N1 (stereo not drawn)					2580	125
CCN(C)S(=O)(=O)NC(=NC)N1CC(c2ccccc2)C(c2ccc(Cl)cc2)=N1 (stereo not drawn)					1870	117
C/N=C(\NS(=O)(=O)N(C)C(C)C)N1CC(c2ccccc2)C(c2ccc(Cl)cc2)=N1 (stereo not drawn)					1130	32
C/N=C(\NS(=O)(=O)N(C)C)N1CC(c2ccccc2)C(c2ccc(Cl)cc2)=N1 (stereo not drawn)					3830	
CC/N=C(\NS(=O)(=O)N(CC)CC)N1CC(c2ccccc2)C(c2ccc(Cl)cc2)=N1 (stereo not drawn)					2860	209
C/N=C(\NS(=O)(=O)N1CCSCC1)N1CC(c2ccccc2)C(c2ccc(Cl)cc2)=N1 (stereo not drawn)					3530	24
CN=C(NS(=O)(=O)N1CCS(=O)(=O)CC1)N1CC(c2ccccc2)C(c2ccc(Cl)cc2)=N1 (stereo not drawn)						832
CN/C(=N\S(=O)(=O)c1ccc(Cl)cc1)N1C[C@H](c2ccccc2)C(c2ccc(Cl)cc2)=N1 [IBIPINABANT]	5.1	3		5.5		
Cc1c(C(=O)NN2CCCCC2)nn(-c2ccc(Cl)cc2Cl)c1-c1ccc(Cl)cc1 [RIMONABANT]		3		3.2		
